ChEMBL document CHEMBL4330067, “Synthesis and mechanistic studies of diketo acids and their bioisosteres as potential antibacterial agents” (Eur J Med Chem, 2019)
pKi: −log10 of the molar value. Converted amounts (≈) assume the structure as drawn. The source made the active and inactive calls. No cut-off for these calls is given here.

Legend:
Escherichia coli [1] = assay: Antibacterial activity against Escherichia coli MRAE32 at 512 ug/mL after 24 hrs by broth dilution assay relative to control; type: functional
Summary of the method: (§1)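 Multidrug-resistant E. coli isolates in Luria broth, test range 8 to 1024 µg/mL (ciprofloxacin 0.49 to 63.3 µg/mL). Inoculum 10 µL of a 1000-fold diluted 0.1 OD600 culture, incubated overnight at 37 °C. OD read at 600 nm. % inhibition = (a−b)/a×100, with media and compound-colour blanks subtracted.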

Escherichia coli [2] = assay: Antibacterial activity against Escherichia coli MRC17 after overnight incubation; type: functional; summary of the method: as §1
Klebsiella pneumoniae = assay: Anti-biofilm activity against Klebsiella pneumoniae after 24 hrs by XTT assay; type: functional, organism-based
Summary of the method: (§2)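 Biofilm XTT reduction assay: serial dilutions 1000 to 7.8 µg/mL in tryptic soy broth, inoculum approx. 5×10⁵ CFU/mL, 37 °C for 24 h static. Non-adherent cells removed by PBS wash, XTT added, 90 min at 37 °C in dark, absorbance at 490 nm. IC50 (50% inhibition of biofilm formation) read from dose-response curves.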

Escherichia coli [3] = assay: Antibacterial activity against Escherichia coli MRAE33 at 1024 ug/mL after 24 hrs by broth dilution assay relative to control; type: functional; summary of the method: as §1
[4] = Inhibition of Enterococcus faecalis methionine aminopeptidase 1A using Met-AMC as substrate by Dixon method
Summary of the method: (§3)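 Purified MetAP at 4 µM in 50 mM HEPES with 150 mM KCl and CoCl2 at 3 molar equivalents of enzyme. pH 7.5 for SpMetAP1a and EfMetAP1a, pH 8.0 for HsMetAP1b. Substrate L-Met-AMC at 50, 100 and 150 µM. Compounds (10 mM DMSO stocks) tested over 1 to 120 µM for % inhibition; Ki by Dixon method.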

CHO [5] = assay: Cytotoxicity against CHO cells at 300 ug/mL after 48 hrs by MTT assay; type: cell-based, Cricetulus griseus; conditions: chinese hamster
Summary of the method: (§4)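 MTT assay: cells maintained in DMEM with 10% FBS and penicillin/streptomycin at 37 °C, 5% CO2. Seeded at approx. 2×10⁴ cells/well, 24 h before treatment, then exposed to 10 to 400 µg/mL for 48 h at 37 °C. MTT (5 mg/mL stock in PBS) added for 4 h, formazan dissolved in DMSO, A570 read. Triplicate wells; viability given relative to untreated cells.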

Escherichia coli [6] = assay: Antibacterial activity against Escherichia coli MROB11 after overnight incubation; type: functional; summary of the method: as §1
[7] = Inhibition of Mycobacterium tuberculosis methionine aminopeptidase 1C using Met-AMC as substrate by Dixon method
Escherichia coli [8] = assay: Induction of cellular damage in Escherichia coli assessed as distorted cell membrane at MIC after 1 hr by TEM analysis; type: functional, organism-based
Escherichia coli [9] = assay: Antibacterial activity against Escherichia coli MRA11 after overnight incubation; type: functional; summary of the method: as §1
CHO [10] = assay: Cytotoxicity against CHO cells at 50 ug/mL after 48 hrs by MTT assay; type: cell-based, Cricetulus griseus; conditions: chinese hamster; summary of the method: as §4
Pseudomonas aeruginosa [11] = assay: Anti-biofilm activity against Pseudomonas aeruginosa after 24 hrs by XTT assay; type: functional, organism-based; summary of the method: as §2
Enterococcus faecalis [12] = assay: Antibacterial activity against Enterococcus faecalis MTCC 439 after 24 hrs by broth dilution assay; type: functional; conditions: MTCC 439, 24 h
Summary of the method: (§5)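 Broth dilution per NCCLS in nutrient broth, serial dilutions 1000 to 7.8 µg/mL, DMSO below 4% final. Inoculum approx. 2.5×10⁶ cells/mL, 37 °C with shaking at 150 rpm for 24 h. MIC taken as the lowest concentration with no visible growth. Ciprofloxacin served as positive control.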

[13] = Inhibition of human methionine aminopeptidase 1B using Met-AMC as substrate by Dixon method; summary of the method: as §3
Homo sapiens = organism: Homo sapiens; assay: Inhibition of human methionine aminopeptidase 1B at 100 uM using Met-AMC as substrate relative to control; summary of the method: as §3
Streptococcus pneumoniae [14] = assay: Induction of cellular damage in Streptococcus pneumoniae assessed as distorted cell membrane at MIC after 1 hr by TEM analysis; type: functional, organism-based
Escherichia coli [15] = assay: Antibacterial activity against Escherichia coli MRAE26 at 1024 ug/mL after 24 hrs by broth dilution assay relative to control; type: functional; summary of the method: as §1
Enterococcus faecalis [16] = assay: Inhibition of Enterococcus faecalis methionine aminopeptidase 1A at 100 uM using Met-AMC as substrate relative to control; summary of the method: as §3
[17] = Cytotoxicity against CHO cells assessed as cell viability at 100 ug/mL after 48 hrs by MTT assay relative to control; type: cell-based, Cricetulus griseus; conditions: chinese hamster, read-out: Activity; summary of the method: as §4
Streptococcus pneumoniae [18] = assay: Antibacterial activity against Streptococcus pneumoniae MTCC 655 after 24 hrs by broth dilution assay; type: functional; conditions: MTCC 655, 24 h; summary of the method: as §5
Escherichia coli [19] = assay: Antibacterial activity against Escherichia coli MRC24 after overnight incubation; type: functional; summary of the method: as §1
Escherichia coli [20] = assay: Bactericidal activity against Escherichia coli at 1 to 2 times MIC after 24 hrs by spectrophotometric analysis; type: functional, organism-based
Summary of the method: (§6)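 Growth kinetics in 50 mL nutrient broth seeded at approx. 2×10⁶ cells/mL, compound at 2MIC, MIC and ½MIC, 37 °C at 160 rpm. Ciprofloxacin 10 µg/mL as positive control. 1 mL aliquots taken every 2 h from 0 to 22 h. Turbidity read at 600 nm and OD plotted against time.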

Escherichia coli [21] = assay: Antibacterial activity against Escherichia coli MRAE26 after overnight incubation; type: functional; summary of the method: as §1
Escherichia coli [22] = assay: Synergistic antibacterial activity against Escherichia coli MRAE33 assessed as ciprofloxacin MIC at 16 to 1024 ug/mL after 18 hrs by checkerboard method; type: functional; conditions: MRAE33, 18 h
Summary of the method: (§7)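 Checkerboard combination with ciprofloxacin in Mueller-Hinton broth: compound 1024 to 16 µg/mL crossed with ciprofloxacin 128 to 2 µg/mL. Inoculum 5×10⁵ CFU/mL suspension, 18 h at 37 °C. Fractional inhibitory concentration index derived from the combination.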

Escherichia coli [23] = assay: Antibacterial activity against Escherichia coli MROB11 at 512 ug/mL after 24 hrs by broth dilution assay relative to control; type: functional; summary of the method: as §1
Streptococcus pneumoniae [24] = assay: Inhibition of Streptococcus pneumoniae methionine aminopeptidase 1A at 100 uM using Met-AMC as substrate relative to control; summary of the method: as §3
Escherichia coli [25] = assay: Synergistic antibacterial activity against Escherichia coli MRA11 assessed as fractional inhibitory concentration index after 18 hrs in presence of ciprofloxacin by checkerboard method; type: functional; summary of the method: as §7
Escherichia coli [26] = assay: Synergistic antibacterial activity against Escherichia coli MRA11 assessed as ciprofloxacin MIC at 16 to 1024 ug/mL after 18 hrs by checkerboard method; type: functional; conditions: MRA11, 18 h; summary of the method: as §7
Escherichia coli [27] = assay: Antibacterial activity against Escherichia coli MRAE32 after overnight incubation; type: functional; summary of the method: as §1
Pseudomonas aeruginosa [28] = assay: Bactericidal activity against Pseudomonas aeruginosa at sub-MIC after 10 hrs by spectrophotometric analysis; type: functional, organism-based; summary of the method: as §6
Pseudomonas aeruginosa [29] = assay: Bactericidal activity against Pseudomonas aeruginosa at 1 to 2 times MIC after 24 hrs by spectrophotometric analysis; type: functional, organism-based; summary of the method: as §6
Escherichia coli [30] = assay: Synergistic antibacterial activity against Escherichia coli MRC17 after 18 hrs in presence of ciprofloxacin by checkerboard method; type: functional; conditions: MRC17, 18 h; summary of the method: as §7
Escherichia coli [31] = assay: Antibacterial activity against Escherichia coli MRA11 at 512 ug/mL after 24 hrs by broth dilution assay relative to control; type: functional; summary of the method: as §1
Escherichia coli [32] = assay: Anti-biofilm activity against Escherichia coli after 24 hrs by XTT assay; type: functional, organism-based; summary of the method: as §2

Compound Cc1c(C(=O)/C=C(\O)C(=O)N[C@H](C)C(=O)O)oc2ccc(Br)cc12 has an Activity (Escherichia coli [1]) of 100%, an ICmax (Escherichia coli [2]) of 512 µg/mL and an MIC (Escherichia coli [2]; Escherichia coli, MRC17) of 512 µg/mL (≈ 1290 µM). The IC50 (Klebsiella pneumoniae) was 113 µg/mL (≈ 286 µM), the Activity (Escherichia coli [3]) was >95% and the pKi [4] was 4.92. For the same compound, the Activity (CHO [5]) was “Toxic”, the ICmax (Escherichia coli [6]) was 512 µg/mL and the pKi [7] was 5.00. For the same compound, the Activity (Escherichia coli [8]) was “Active”, the ICmax (Escherichia coli [9]) was 512 µg/mL and the MIC (Escherichia coli [9]; Escherichia coli, MRA11) was 512 µg/mL (≈ 1290 µM). The Activity (CHO [10]) was “Non-Toxic”, the IC50 (Pseudomonas aeruginosa [11]) was 1.69 µg/mL (≈ 4.27 µM) and the MIC (Enterococcus faecalis [12]) was 125 µg/mL (≈ 316 µM). The pKi [13] was 4.66, the inhibition (Homo sapiens) was 87.5% and the Activity (Streptococcus pneumoniae [14]) was “Active”. The Activity (Escherichia coli [15]) was >95%, the inhibition (Enterococcus faecalis [16]) was 92.7% and the viability at 48 h, 100 ug/mL [17] was 70%. For the same compound, the MIC (Streptococcus pneumoniae [18]) was 62.5 µg/mL (≈ 158 µM), the ICmax (Escherichia coli [19]) was 512 µg/mL and the Activity (Escherichia coli [20]) was “Active”. It also gave an ICmax (Escherichia coli [21]) of 1024 µg/mL, an MIC (Escherichia coli [22]) of 2 µg/mL and an Activity (Escherichia coli [23]) of 100%. For the same compound, the inhibition (Streptococcus pneumoniae [24]) was 98.2%, the “fractional inhibitory concentration index (FICI)” value (Escherichia coli [25]) was 1.125 and the MIC (Escherichia coli [26]) was 16 µg/mL. For the same compound, the ICmax (Escherichia coli [27]) was 512 µg/mL, the Activity (Pseudomonas aeruginosa [28]) was “Active” and the Activity (Pseudomonas aeruginosa [29]) was “Active”. It also gave an MIC (Escherichia coli [30]) of 512 µg/mL, an Activity (Escherichia coli [31]) of 100% and an IC50 (Escherichia coli [32]) of 0.404 µg/mL (≈ 1.02 µM).
